Laboratory results: ChEMBL document CHEMBL1138526, “Design, synthesis, and biological activity of boronic acid-based histone deacetylase inhibitors” (J Med Chem, 2009)

molecular target: Histone deacetylase; assay: Inhibition of HDAC in human HeLa cell nuclear extracts by fluorimetry; type: cell-based; details: not given

IC50 [µM]	Compound
> 100	O=C(NC(CCCCCB(O)O)C(=O)Nc1cccc(-c2ccccc2)c1)c1ccc2ccccc2n1 (stereo not given)
15	O=C(N[C@H](CCCCCB(O)O)C(=O)Nc1cccc(-c2ccccc2)c1)c1cccnc1
51	O=C(Nc1cccnc1)C(CCCCCB(O)O)C(=O)Nc1cccc(-c2ccccc2)c1 (stereo not given)
4.7	O=C(NC(CCCCCB(O)O)C(=O)Nc1cccc(-c2ccccc2)c1)c1cscn1 (stereo not given)
1.6	O=C(N[C@@H](CCCCCB(O)O)C(=O)Nc1cccc(-c2ccccc2)c1)c1ccccc1
2	O=C(NC(CCCCCB(O)O)C(=O)Nc1cccc(-c2ccccc2)c1)c1ccccc1 (stereo not given)
0.92	O=C(N[C@@H](CCCCCB(O)O)C(=O)Nc1cccc(-c2ccccc2)c1)c1cncs1
30	O=C(Nc1ccccc1)C(CCCCCB(O)O)C(=O)Nc1cccc(-c2ccccc2)c1 (stereo not given)
17	O=C(N[C@H](CCCCCB(O)O)C(=O)Nc1cccc(-c2ccccc2)c1)c1ccccc1
1.4	O=C(N[C@@H](CCCCCB(O)O)C(=O)Nc1cccc(-c2ccccc2)c1)c1cccnc1
4.2	O=C(NC(CCCCCB(O)O)C(=O)Nc1cccc(-c2ccccc2)c1)OCc1ccccc1 (stereo not given)
2	O=C(NC(CCCCCB(O)O)C(=O)Nc1cccc(-c2ccccc2)c1)c1cccnc1 (stereo not given)
1.4	O=C(NC(CCCCCB(O)O)C(=O)Nc1cccc(-c2ccccc2)c1)c1cncs1 (stereo not given)
24	O=C(N[C@H](CCCCCB(O)O)C(=O)Nc1cccc(-c2ccccc2)c1)c1cncs1

molecular target: T1, Histone deacetylase 1 (Homo sapiens, UniProt Q13547); assay: Inhibition of human recombinant HDAC1 by fluorimetry; details: not given
T1 sequence (Q13547 whole entry): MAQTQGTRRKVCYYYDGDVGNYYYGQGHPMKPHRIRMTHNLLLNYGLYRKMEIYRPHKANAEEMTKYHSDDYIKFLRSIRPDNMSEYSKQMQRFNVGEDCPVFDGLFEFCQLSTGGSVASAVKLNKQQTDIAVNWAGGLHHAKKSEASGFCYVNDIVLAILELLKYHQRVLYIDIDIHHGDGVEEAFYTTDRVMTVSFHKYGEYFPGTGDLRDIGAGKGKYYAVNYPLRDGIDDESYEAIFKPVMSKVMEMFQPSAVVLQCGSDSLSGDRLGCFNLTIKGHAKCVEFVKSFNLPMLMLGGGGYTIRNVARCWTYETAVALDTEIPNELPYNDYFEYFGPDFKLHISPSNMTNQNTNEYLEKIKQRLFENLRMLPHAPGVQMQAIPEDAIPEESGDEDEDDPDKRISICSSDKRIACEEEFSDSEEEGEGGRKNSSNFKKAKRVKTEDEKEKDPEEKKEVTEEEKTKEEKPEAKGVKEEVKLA

IC50 [µM]	Compound
> 100	O=C(N[C@H](CCCCCB(O)O)C(=O)Nc1cccc(-c2ccccc2)c1)c1cccnc1
> 10	O=C(N[C@@H](CCCCCB(O)O)C(=O)Nc1cccc(-c2ccccc2)c1)c1ccccc1
2.2	O=C(N[C@@H](CCCCCB(O)O)C(=O)Nc1cccc(-c2ccccc2)c1)c1cncs1
> 100	O=C(N[C@H](CCCCCB(O)O)C(=O)Nc1cccc(-c2ccccc2)c1)c1ccccc1
2.8	O=C(N[C@@H](CCCCCB(O)O)C(=O)Nc1cccc(-c2ccccc2)c1)c1cccnc1
> 100	O=C(N[C@H](CCCCCB(O)O)C(=O)Nc1cccc(-c2ccccc2)c1)c1cncs1

molecular target: Histone deacetylase 2 (Homo sapiens, UniProt Q92769); assay: Inhibition of human recombinant HDAC2 by fluorimetry; details: not given
Sequence (Q92769 whole entry): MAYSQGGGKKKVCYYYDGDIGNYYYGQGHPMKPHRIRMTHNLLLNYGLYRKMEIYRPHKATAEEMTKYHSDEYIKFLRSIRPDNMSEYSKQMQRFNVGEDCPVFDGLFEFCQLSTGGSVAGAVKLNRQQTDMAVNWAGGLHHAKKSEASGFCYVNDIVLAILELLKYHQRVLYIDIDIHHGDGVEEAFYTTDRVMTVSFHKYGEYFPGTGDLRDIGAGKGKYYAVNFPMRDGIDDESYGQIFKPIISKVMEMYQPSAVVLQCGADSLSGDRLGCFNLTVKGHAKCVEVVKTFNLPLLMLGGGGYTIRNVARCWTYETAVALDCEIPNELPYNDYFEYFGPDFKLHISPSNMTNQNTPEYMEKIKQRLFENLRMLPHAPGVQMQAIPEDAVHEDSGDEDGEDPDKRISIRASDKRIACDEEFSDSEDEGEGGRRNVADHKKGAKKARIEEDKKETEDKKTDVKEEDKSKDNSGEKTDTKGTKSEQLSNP

IC50 [µM]	Compound
99	O=C(N[C@H](CCCCCB(O)O)C(=O)Nc1cccc(-c2ccccc2)c1)c1cccnc1
3.6	O=C(N[C@@H](CCCCCB(O)O)C(=O)Nc1cccc(-c2ccccc2)c1)c1ccccc1
0.53	O=C(N[C@@H](CCCCCB(O)O)C(=O)Nc1cccc(-c2ccccc2)c1)c1cncs1
> 100	O=C(N[C@H](CCCCCB(O)O)C(=O)Nc1cccc(-c2ccccc2)c1)c1ccccc1
0.83	O=C(N[C@@H](CCCCCB(O)O)C(=O)Nc1cccc(-c2ccccc2)c1)c1cccnc1
> 100	O=C(N[C@H](CCCCCB(O)O)C(=O)Nc1cccc(-c2ccccc2)c1)c1cncs1

molecular target: T2, Histone deacetylase 8 (Homo sapiens, UniProt Q9BY41); assay: Inhibition of human recombinant HDAC8 by fluorimetry; details: not given
T2 sequence (Q9BY41 whole entry): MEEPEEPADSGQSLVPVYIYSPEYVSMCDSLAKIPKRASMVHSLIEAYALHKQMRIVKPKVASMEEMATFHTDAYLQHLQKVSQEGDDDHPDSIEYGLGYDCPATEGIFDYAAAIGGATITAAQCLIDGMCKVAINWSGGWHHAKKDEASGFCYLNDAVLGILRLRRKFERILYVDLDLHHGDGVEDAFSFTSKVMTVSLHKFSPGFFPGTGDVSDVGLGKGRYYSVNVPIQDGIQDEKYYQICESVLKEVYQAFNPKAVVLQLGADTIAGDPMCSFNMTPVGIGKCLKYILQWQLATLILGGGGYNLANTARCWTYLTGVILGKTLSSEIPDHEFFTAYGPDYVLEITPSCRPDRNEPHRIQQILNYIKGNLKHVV

IC50 [µM]	Compound
> 100	O=C(N[C@H](CCCCCB(O)O)C(=O)Nc1cccc(-c2ccccc2)c1)c1cccnc1
> 100	O=C(N[C@@H](CCCCCB(O)O)C(=O)Nc1cccc(-c2ccccc2)c1)c1ccccc1
6.6	O=C(N[C@@H](CCCCCB(O)O)C(=O)Nc1cccc(-c2ccccc2)c1)c1cncs1
> 100	O=C(N[C@H](CCCCCB(O)O)C(=O)Nc1cccc(-c2ccccc2)c1)c1ccccc1
23	O=C(N[C@@H](CCCCCB(O)O)C(=O)Nc1cccc(-c2ccccc2)c1)c1cccnc1
> 100	O=C(N[C@H](CCCCCB(O)O)C(=O)Nc1cccc(-c2ccccc2)c1)c1cncs1

molecular target: T3, Protein deacetylase HDAC6 (Homo sapiens, UniProt Q9UBN7); assay: Inhibition of human recombinant HDAC6 by fluorimetry; details: not given
T3 sequence (Q9UBN7 whole entry): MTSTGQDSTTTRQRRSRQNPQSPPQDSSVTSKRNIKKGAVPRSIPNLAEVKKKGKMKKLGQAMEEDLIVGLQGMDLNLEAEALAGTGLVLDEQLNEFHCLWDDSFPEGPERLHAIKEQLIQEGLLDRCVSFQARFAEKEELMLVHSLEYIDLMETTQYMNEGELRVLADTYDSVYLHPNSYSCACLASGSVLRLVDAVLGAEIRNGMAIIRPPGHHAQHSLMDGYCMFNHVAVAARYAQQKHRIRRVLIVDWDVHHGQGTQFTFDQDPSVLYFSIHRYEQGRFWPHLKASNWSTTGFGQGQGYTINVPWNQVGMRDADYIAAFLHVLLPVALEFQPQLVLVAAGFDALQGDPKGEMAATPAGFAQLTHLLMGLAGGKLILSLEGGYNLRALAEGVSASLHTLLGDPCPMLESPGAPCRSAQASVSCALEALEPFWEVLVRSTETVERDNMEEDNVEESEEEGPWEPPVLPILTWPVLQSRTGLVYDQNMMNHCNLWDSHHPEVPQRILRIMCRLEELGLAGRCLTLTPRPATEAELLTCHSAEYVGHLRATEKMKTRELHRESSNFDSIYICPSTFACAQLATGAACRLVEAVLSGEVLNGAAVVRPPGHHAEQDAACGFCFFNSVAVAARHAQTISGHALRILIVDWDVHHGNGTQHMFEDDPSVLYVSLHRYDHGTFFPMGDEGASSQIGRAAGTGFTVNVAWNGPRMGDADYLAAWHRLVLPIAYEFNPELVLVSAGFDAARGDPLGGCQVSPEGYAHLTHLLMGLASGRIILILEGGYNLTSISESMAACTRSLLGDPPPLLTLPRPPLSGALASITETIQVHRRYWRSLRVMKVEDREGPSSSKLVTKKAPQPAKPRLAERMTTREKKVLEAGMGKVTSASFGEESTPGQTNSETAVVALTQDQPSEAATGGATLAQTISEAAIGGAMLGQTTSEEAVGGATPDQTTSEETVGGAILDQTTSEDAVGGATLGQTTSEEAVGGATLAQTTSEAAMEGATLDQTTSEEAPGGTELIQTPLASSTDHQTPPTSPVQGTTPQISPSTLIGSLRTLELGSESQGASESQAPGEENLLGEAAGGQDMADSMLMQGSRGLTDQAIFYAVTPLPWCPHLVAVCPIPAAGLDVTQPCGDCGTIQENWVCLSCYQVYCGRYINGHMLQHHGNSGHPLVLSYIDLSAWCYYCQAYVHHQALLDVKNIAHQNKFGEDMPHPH

IC50 [µM]	Compound
14	O=C(N[C@H](CCCCCB(O)O)C(=O)Nc1cccc(-c2ccccc2)c1)c1cccnc1
1.1	O=C(N[C@@H](CCCCCB(O)O)C(=O)Nc1cccc(-c2ccccc2)c1)c1ccccc1
0.11	O=C(N[C@@H](CCCCCB(O)O)C(=O)Nc1cccc(-c2ccccc2)c1)c1cncs1
24	O=C(N[C@H](CCCCCB(O)O)C(=O)Nc1cccc(-c2ccccc2)c1)c1ccccc1
0.32	O=C(N[C@@H](CCCCCB(O)O)C(=O)Nc1cccc(-c2ccccc2)c1)c1cccnc1
5.6	O=C(N[C@H](CCCCCB(O)O)C(=O)Nc1cccc(-c2ccccc2)c1)c1cncs1

molecular target: T1, Histone deacetylase 1; assay: Inhibition of human recombinant HDAC1 at 10 uM by fluorimetry; details: not given

inhibition [%]	Compound
38	O=C(N[C@@H](CCCCCB(O)O)C(=O)Nc1cccc(-c2ccccc2)c1)c1ccccc1

test system: MKN-45; assay: cells; type: functional; details: Homo sapiens, MKN-45, 48 h

GI50 [µM]	Compound
9.3	O=C(N[C@@H](CCCCCB(O)O)C(=O)Nc1cccc(-c2ccccc2)c1)c1ccccc1
3.5	O=C(N[C@@H](CCCCCB(O)O)C(=O)Nc1cccc(-c2ccccc2)c1)c1cncs1
5.5	O=C(N[C@@H](CCCCCB(O)O)C(=O)Nc1cccc(-c2ccccc2)c1)c1cccnc1
21	O=C(N[C@H](CCCCCB(O)O)C(=O)Nc1cccc(-c2ccccc2)c1)c1cncs1

test system: not listed separately; assay: Ratio of GI50 for human MKN45 cells to IC50 for HDAC in human HeLa cells; details: not given

Compound	Ratio
O=C(N[C@@H](CCCCCB(O)O)C(=O)Nc1cccc(-c2ccccc2)c1)c1ccccc1	5.8
O=C(N[C@@H](CCCCCB(O)O)C(=O)Nc1cccc(-c2ccccc2)c1)c1cncs1	3.8
O=C(N[C@@H](CCCCCB(O)O)C(=O)Nc1cccc(-c2ccccc2)c1)c1cccnc1	3.9

test system: not listed separately; assay: Ratio of GI50 for human MKN45 cells to IC50 for human recombinant HDAC1; parameters: species or system MKN-45; details: not given

Compound	Ratio
O=C(N[C@@H](CCCCCB(O)O)C(=O)Nc1cccc(-c2ccccc2)c1)c1ccccc1	< 0.93
O=C(N[C@@H](CCCCCB(O)O)C(=O)Nc1cccc(-c2ccccc2)c1)c1cncs1	1.6
O=C(N[C@@H](CCCCCB(O)O)C(=O)Nc1cccc(-c2ccccc2)c1)c1cccnc1	2

test system: not listed separately; assay: Ratio of GI50 for human MKN45 cells to IC50 for human recombinant HDAC2; parameters: species or system MKN-45; details: not given

Compound	Ratio
O=C(N[C@@H](CCCCCB(O)O)C(=O)Nc1cccc(-c2ccccc2)c1)c1ccccc1	2.6
O=C(N[C@@H](CCCCCB(O)O)C(=O)Nc1cccc(-c2ccccc2)c1)c1cncs1	6.6
O=C(N[C@@H](CCCCCB(O)O)C(=O)Nc1cccc(-c2ccccc2)c1)c1cccnc1	6.6

test system: not listed separately; assay: cells; type: functional; details: Homo sapiens, HBC5, 48 h

Compound	GI50 [µM]
O=C(N[C@@H](CCCCCB(O)O)C(=O)Nc1cccc(-c2ccccc2)c1)c1cncs1	6.5
O=C(N[C@H](CCCCCB(O)O)C(=O)Nc1cccc(-c2ccccc2)c1)c1cncs1	20

test system: SNB-78; assay: cells; type: functional; details: Homo sapiens, SNB-78, 48 h

Compound	GI50 [µM]
O=C(N[C@@H](CCCCCB(O)O)C(=O)Nc1cccc(-c2ccccc2)c1)c1cncs1	9.1
O=C(N[C@H](CCCCCB(O)O)C(=O)Nc1cccc(-c2ccccc2)c1)c1cncs1	13

test system: HCT-116; assay: cells; type: functional; details: Homo sapiens, HCT-116, 48 h

GI50 [µM]	Compound
0.73	O=C(N[C@@H](CCCCCB(O)O)C(=O)Nc1cccc(-c2ccccc2)c1)c1cncs1
16	O=C(N[C@H](CCCCCB(O)O)C(=O)Nc1cccc(-c2ccccc2)c1)c1cncs1

test system: DMS-114; assay: Growth inhibition of human DMS114 cells after 48 hrs by sulforhodamine B assay; type: functional; details: not given
In short: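 GI50 read from growth inhibition of DMS114 lung cancer cells, one line in a nine-line human cancer panel; each value is the mean of two separate experiments.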

Compound	GI50 [µM]
O=C(CCCCCCC(=O)Nc1ccccc1)NO [VORINOSTAT]	2.9

same assay, conditions: Homo sapiens, DMS-114, 48 h

Compound	GI50 [µM]
O=C(N[C@@H](CCCCCB(O)O)C(=O)Nc1cccc(-c2ccccc2)c1)c1cncs1	2.4
O=C(N[C@H](CCCCCB(O)O)C(=O)Nc1cccc(-c2ccccc2)c1)c1cncs1	17

test system: LOX IMVI; assay: cells; type: functional; details: Homo sapiens, 48 h

Compound	GI50 [µM]
O=C(N[C@@H](CCCCCB(O)O)C(=O)Nc1cccc(-c2ccccc2)c1)c1cncs1	1.3
O=C(N[C@H](CCCCCB(O)O)C(=O)Nc1cccc(-c2ccccc2)c1)c1cncs1	19

test system: SK-OV-3; assay: cells; type: functional; details: Homo sapiens, SK-OV-3, 48 h

GI50 [µM]	Compound
2.2	O=C(N[C@@H](CCCCCB(O)O)C(=O)Nc1cccc(-c2ccccc2)c1)c1cncs1
19	O=C(N[C@H](CCCCCB(O)O)C(=O)Nc1cccc(-c2ccccc2)c1)c1cncs1

test system: not listed separately; assay: cells; type: functional; details: Homo sapiens, RXF 631, 48 h

Compound	GI50 [µM]
O=C(N[C@@H](CCCCCB(O)O)C(=O)Nc1cccc(-c2ccccc2)c1)c1cncs1	3.2
O=C(N[C@H](CCCCCB(O)O)C(=O)Nc1cccc(-c2ccccc2)c1)c1cncs1	19

test system: PC-3; assay: cells; type: functional; details: Homo sapiens, PC-3, 48 h

GI50 [µM]	Compound
6.7	O=C(N[C@@H](CCCCCB(O)O)C(=O)Nc1cccc(-c2ccccc2)c1)c1cncs1
18	O=C(N[C@H](CCCCCB(O)O)C(=O)Nc1cccc(-c2ccccc2)c1)c1cncs1

molecular target: Histone deacetylase (Homo sapiens) (UniProt Q13547+O15379+Q9UBN7+Q92769+Q9UQL6+Q8WUI4+Q9BY41+Q96DB2+P56524+Q9UKV0+Q969S8); assay: Inhibition of HDAC in human HCT116 cells assessed as induction of histone H4 acetylation after 8 hrs by Western blot analysis; type: cell-based; details: HCT-116

Activity	Compound
Dose-dependent effect	O=C(N[C@@H](CCCCCB(O)O)C(=O)Nc1cccc(-c2ccccc2)c1)c1ccccc1
Dose-dependent effect	O=C(N[C@@H](CCCCCB(O)O)C(=O)Nc1cccc(-c2ccccc2)c1)c1cncs1
Dose-dependent effect	O=C(N[C@@H](CCCCCB(O)O)C(=O)Nc1cccc(-c2ccccc2)c1)c1cccnc1

molecular target: T4, Protein deacetylase HDAC6 (Homo sapiens) (UniProt Q9UBN7); assay: Inhibition of HDAC6 in human HCT116 cells assessed as induction of alpha tubulin acetylation after 8 hrs by Western blot analysis; type: cell-based; details: HCT-116
T4 sequence (whole entry): T3 sequence (Q9UBN7 whole entry)

Activity	Compound
Dose-dependent effect	O=C(N[C@@H](CCCCCB(O)O)C(=O)Nc1cccc(-c2ccccc2)c1)c1ccccc1
Dose-dependent effect	O=C(N[C@@H](CCCCCB(O)O)C(=O)Nc1cccc(-c2ccccc2)c1)c1cncs1
Dose-dependent effect	O=C(N[C@@H](CCCCCB(O)O)C(=O)Nc1cccc(-c2ccccc2)c1)c1cccnc1
